Results published in ChEMBL document CHEMBL3244308, “Potential antitumor agents. 22. Latentiated congeners of the 4'-(9-acridinylamino)methanesulfonanilides” (J Med Chem, 1977).

Key:
L1210 [1] = assay: Antitumor activity against mouse L1210 cells intraperitoneally xenografted in ip dosed C3H/DBA2 F1 hybrid mouse assessed as increase in host lifespan administered daily for 5 days starting 24 hrs post-tumor implantation; type: functional
How it was run: (§1)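 10⁵ L1210 cells implanted ip into 18.5-22.5-g C3H/DBA2 F1 mice. Daily ip treatment for 5 days from 24 h after implant, as water-soluble salts (methanesulfonate or hydrochloride) or as homogenized suspensions in aqueous methylcellulose. Groups of six mice. Read-out is increase in life span (T/C% − 100) at the optimum dose (maximal life-span increase, mg/kg/day); 50-day survivors counted.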

Mus musculus = assay: Toxicity in ip dosed mouse assessed as optimum dose that providing maximum increase in life span administered qd for 1 to 5 days; type: organism-based; settings: in vivo
How it was run: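 Mice were C3H/DBA2 F1 hybrids weighing 18.5-22.5 g. L1210 cells (10^5) were implanted ip or sc above the right axilla. Daily ip treatment began 24 h later and continued for 5 days (dq 1-5), given in water or as a homogenized suspension in aqueous methylcellulose. The optimum dose (mg/kg/day) is the one giving maximum life-span increase (T/C% - 100). Groups were six mice; 50-day survivors were counted.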

[2] = Lipophilic-hydrophilic balance, Rm of the compound by reversed-phase partition chromatography; type: physicochemical
L1210 [3] = assay: Antitumor activity against mouse L1210 cells subcutaneously xenografted in ip dosed C3H/DBA2 F1 hybrid mouse assessed as increase in host lifespan administered daily for 5 days starting 24 hrs post-tumor implantation; type: functional
How it was run: as §1, with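 “implanted sc above the right axilla” for “implanted ip”, “ip dosing” for “ip treatment”, “salts” for “salts (methanesulfonate or hydrochloride)”, “mice. Increase” for “mice. Read-out is increase”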

[4] = Half life of the compound in 0.1 M mercaptoethanol buffer at pH 7.4 at 37 degC by thiolytic assay; type: physicochemical
Blood = assay: Stability in mouse blood assessed as 4'-(9-acridinylamino)methanesulfonanilide release at 37 degC; type: ADME, tissue-based

For `CCCC(=O)N(c1ccc(Nc2c3ccc([N+](=O)[O-])cc3nc3c(C)cccc23)cc1)S(C)(=O)=O`, the ILS (L1210 [1]) was 71%, the Activity (Mus musculus) was 50 mg/kg and the Rm [2] was 0.31. It also gave an ILS (L1210 [3]) of 31%.

For `CC(=O)N(c1ccc(Nc2c3ccc([N+](=O)[O-])cc3nc3c(C)cccc23)cc1)S(C)(=O)=O`, the ILS (L1210 [1]) was 217%, the Activity (Mus musculus) was 200 mg/kg and the Rm [2] was -0.03. The ILS (L1210 [3]) was 188%.

`CCCCC(=O)N(c1ccc(Nc2c3ccccc3nc3cc([N+](=O)[O-])ccc23)cc1)S(C)(=O)=O` gave an ILS (L1210 [1]) of 91%, an Activity (Mus musculus) of 26 mg/kg and a Rm [2] of 0.32. For the same compound, the ILS (L1210 [3]) was 57%.

For `CC(=O)N(c1ccc(Nc2c3ccccc3nc3cc([N+](=O)[O-])ccc23)cc1)S(C)(=O)=O`, the ILS (L1210 [1]) was 138%, the Activity (Mus musculus) was 50 mg/kg and the Rm [2] was -0.08. For the same compound, the ILS (L1210 [3]) was 61%.

With `CCC(=O)N(c1ccc(Nc2c3ccccc3nc3cc([N+](=O)[O-])ccc23)cc1)S(C)(=O)=O` the ILS (L1210 [1]) was 162%, the Activity (Mus musculus) was 50 mg/kg and the Rm [2] was 0.13. The ILS (L1210 [3]) was 57%.

In the case of `CCCCCC(=O)N(c1ccc(Nc2c3ccccc3nc3cc([N+](=O)[O-])ccc23)cc1)S(C)(=O)=O`, the ILS (L1210 [1]) is reported as 57%, the Activity (Mus musculus) is reported as 5 mg/kg and the Rm [2] is reported as 0.41. The ILS (L1210 [3]) was 39%.

Compound `CCC(=O)N(c1ccc(Nc2c3ccc([N+](=O)[O-])cc3nc3c(C)cccc23)cc1)S(C)(=O)=O` has an ILS (L1210 [1]) of 81%, an Activity (Mus musculus) of 50 mg/kg and a Rm [2] of 0.2. It also gave an ILS (L1210 [3]) of 27%.

`CCCCCCC(=O)N(c1ccc(Nc2c3ccccc3nc3cc([N+](=O)[O-])ccc23)cc1)S(C)(=O)=O` gave an ILS (L1210 [1]) of 48%, an Activity (Mus musculus) of 9 mg/kg and a Rm [2] of 0.5. The ILS (L1210 [3]) was 41%.

For `Cc1cccc2c(Nc3ccc(NS(C)(=O)=O)cc3)c3ccc([N+](=O)[O-])cc3nc12`, the ILS (L1210 [1]) was 113%, the Activity (Mus musculus) was 100 mg/kg and the Rm [2] was -0.01. It also gave an ILS (L1210 [3]) of 98%.

`CCCCCCCC(=O)N(c1ccc(Nc2c3ccccc3nc3cc([N+](=O)[O-])ccc23)cc1)S(C)(=O)=O` gave an ILS (L1210 [1]) of 62%, an Activity (Mus musculus) of 10 mg/kg and a Rm [2] of 0.61. It also gave an ILS (L1210 [3]) of 47%.

With `CCCCCCCCC(=O)N(c1ccc(Nc2c3ccccc3nc3cc([N+](=O)[O-])ccc23)cc1)S(C)(=O)=O` the ILS (L1210 [1]) was 144%, the Activity (Mus musculus) was 75 mg/kg and the Rm [2] was 0.71. It also gave an ILS (L1210 [3]) of 61%.

In the case of `CC(=O)N(c1ccc(Nc2c3ccccc3nc3ccccc23)cc1)S(C)(=O)=O.Cl`, the half-life [4] is reported as 396 min, the ILS (L1210 [1]) is reported as 109% and the Activity (Mus musculus) is reported as 160 mg/kg. The Stability (Blood) was “Unstable”, the Rm [2] was -0.14 and the ILS (L1210 [3]) was 68%.

Work on `CN(C)/N=N/c1ccc2c(Nc3ccc(NS(C)(=O)=O)cc3)c3ccccc3nc2c1.Cl` yielded an ILS (L1210 [1]) of 110%, an Activity (Mus musculus) of 8 mg/kg and a Rm [2] of 0.22. It also gave an ILS (L1210 [3]) of 38%.

For `CCCN(C)/N=N/c1ccc2c(Nc3ccc(NS(C)(=O)=O)cc3)c3ccccc3nc2c1.CS(=O)(=O)O`, the ILS (L1210 [1]) was 98%, the Activity (Mus musculus) was 15 mg/kg and the Rm [2] was 0.47. It also gave an ILS (L1210 [3]) of 27%.

`COc1cc(NS(C)(=O)=O)ccc1Nc1c2ccccc2nc2cc(/N=N/N(C)C)ccc12.Cl` showed an ILS (L1210 [1]) of 141%, an Activity (Mus musculus) of 10 mg/kg and a Rm [2] of 0.38. It also gave an ILS (L1210 [3]) of 34%.

Work on `CCCN(C)/N=N/c1ccc2c(Nc3ccc(NS(C)(=O)=O)cc3OC)c3ccccc3nc2c1.CS(=O)(=O)O` yielded an ILS (L1210 [1]) of 100%, an Activity (Mus musculus) of 15 mg/kg and a Rm [2] of 0.65. For the same compound, the ILS (L1210 [3]) was 59%.

Compound `CS(=O)(=O)Nc1ccc(Nc2c3ccccc3nc3cc(N=[N+]=[N-])ccc23)cc1.Cl` has an ILS (L1210 [1]) of 216%, an Activity (Mus musculus) of 16 mg/kg and a Rm [2] of -0.02. It also gave an ILS (L1210 [3]) of 64%.

`COc1cc(NS(C)(=O)=O)ccc1Nc1c2ccccc2nc2cc(N=[N+]=[N-])ccc12.Cl` showed an ILS (L1210 [1]) of 118%, an Activity (Mus musculus) of 8 mg/kg and a Rm [2] of 0.14. The ILS (L1210 [3]) was 47%.

Work on `COc1cc(NS(C)(=O)=O)ccc1Nc1c2ccccc2nc2ccccc12` [AMSACRINE] yielded an ILS (L1210 [1]) of 114%, an Activity (Mus musculus) of 6.7 mg/kg and a Rm [2] of 0.18. For the same compound, the ILS (L1210 [3]) was 27%.
